According to ChEMBL document CHEMBL1649278, “Characterization of a new metallo-beta-lactamase gene, bla(NDM-1), and a novel erythromycin esterase gene carried on a unique genetic structure in Klebsiella pneumoniae sequence type 14 from India” (2009):
In brackets after ≈: the same amount, converted by molar mass.

Legend:
Escherichia coli [1] = test: Antibacterial activity against Escherichia coli J53 harboring beta-lactamase NDM-1 by Etest method; assay type: functional
Summary of the method: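 Transconjugant of E. coli J53 recipient, mated with donor on blood agar without selection for 18 h. Selected on MacConkey agar with sodium azide (100 μg/ml) plus ceftazidime (8 μg/ml). Transfer confirmed by indole test and PCR for the MBL gene. Susceptibility read by Etest.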

Escherichia coli [2] = test: Antibacterial activity against Escherichia coli J53 by Etest method; assay type: functional
Escherichia coli [3] = test: Antibacterial activity against Escherichia coli TOP10 harboring beta-lactamase NDM-1 by Etest method; assay type: functional
Summary of the method: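 Fragments from BamHI, EcoRI or HindIII digests of K. pneumoniae 05-506 DNA were cloned into vector pK18 and electroporated into E. coli TOP10. Transformants were selected on LB agar with X-gal (30 μg/ml), ceftazidime (6 μg/ml) and kanamycin (25 μg/ml). Susceptibility read by Etest.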

Klebsiella pneumoniae [4] = test: Antibacterial activity against Klebsiella pneumoniae 05-560 by Etest method; assay type: functional
Escherichia coli [5] = test: Antibacterial activity against Escherichia coli NF-NDM-1 by Etest method; assay type: functional
Escherichia coli [6] = test: Antibacterial activity against Escherichia coli TOP10 by Etest method; assay type: functional
Klebsiella pneumoniae [7] = test: Activity of Klebsiella pneumoniae 05-560 beta-lactamase IMP1 by spectrophotometry
Klebsiella pneumoniae [8] = test: Ratio of Kcat to Km for Klebsiella pneumoniae 05-560 beta-lactamase IMP1
[9] = test system: CC1(C)S[C@@H]2[C@H](NC(=O)Cc3ccccc3)C(=O)N2[C@H]1C(=O)O; test: (§1) Ratio of Kcat to Km for Klebsiella pneumoniae 05-560 beta-lactamase VIM2
[10] = test system: CO/N=C(\C(=O)N[C@@H]1C(=O)N2C(C(=O)O)=C(COC(C)=O)CS[C@H]12)c1csc(N)n1; test: as §1
[11] = test system: CCN1CCN(C(=O)N[C@@H](C(=O)N[C@@H]2C(=O)N3[C@@H]2SC(C)(C)[C@@H]3C(=O)O)c2ccccc2)C(=O)C1=O; test: as §1
[12] = test system: CC(C)(O/N=C(\C(=O)N[C@@H]1C(=O)N2C(C(=O)[O-])=C(C[n+]3ccccc3)CS[C@H]12)c1csc(N)n1)C(=O)O; test: as §1
[13] = test system: CC(=O)OCC1=C(C(=O)O)N2C(=O)[C@@H](NC(=O)Cc3cccs3)[C@H]2SC1; test: as §1
[14] = test system: CC1(C)S[C@@H]2[C@H](NC(=O)Cc3ccccc3)C(=O)N2[C@H]1C(=O)O; test: (§2) Activity of Klebsiella pneumoniae 05-560 beta-lactamase VIM2 by spectrophotometry
[15] = test system: CO[C@@]1(NC(=O)Cc2cccs2)C(=O)N2C(C(=O)O)=C(COC(N)=O)CS[C@@H]21; test: as §2
[16] = test system: CO/N=C(\C(=O)N[C@@H]1C(=O)N2C(C(=O)O)=C(COC(C)=O)CS[C@H]12)c1csc(N)n1; test: as §2
[17] = test system: CCN1CCN(C(=O)N[C@@H](C(=O)N[C@@H]2C(=O)N3[C@@H]2SC(C)(C)[C@@H]3C(=O)O)c2ccccc2)C(=O)C1=O; test: as §2
[18] = test system: CC(C)(O/N=C(\C(=O)N[C@@H]1C(=O)N2C(C(=O)[O-])=C(C[n+]3ccccc3)CS[C@H]12)c1csc(N)n1)C(=O)O; test: as §2
[19] = test system: CC(=O)OCC1=C(C(=O)O)N2C(=O)[C@@H](NC(=O)Cc3cccs3)[C@H]2SC1; test: as §2
[20] = substrate: CCN1CCN(C(=O)N[C@@H](C(=O)N[C@@H]2C(=O)N3[C@@H]2SC(C)(C)[C@@H]3C(=O)O)c2ccccc2)C(=O)C1=O; test: (§3) Ratio of Kcat to Km for Klebsiella pneumoniae 05-560 beta-lactamase NDM-1
Summary of the method: (§4)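 NDM-1 was expressed as a His-trx fusion. The cleared lysate (12,000 rpm, 30 min, 4°C) was bound to Ni-NTA agarose and eluted with 300 mM imidazole. The tag was cut off with TEV protease, and the protein was finished by GS320 gel filtration.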

[21] = substrate: C[C@@H](O)[C@H]1C(=O)N2C(C(=O)O)=C(SCCNC=N)C[C@H]12; test: as §3; summary of the method: as §4
[22] = substrate: CO/N=C(\C(=O)N[C@@H]1C(=O)N2C(C(=O)[O-])=C(C[N+]3(C)CCCC3)CS[C@H]12)c1csc(N)n1; test: as §3; summary of the method: as §4
[23] = substrate: CC(C)(O/N=C(\C(=O)N[C@@H]1C(=O)N2C(C(=O)[O-])=C(C[n+]3ccccc3)CS[C@H]12)c1csc(N)n1)C(=O)O; test: as §3; summary of the method: as §4
[24] = substrate: CO/N=C(\C(=O)N[C@@H]1C(=O)N2C(C(=O)O)=C(COC(C)=O)CS[C@H]12)c1csc(N)n1; test: as §3; summary of the method: as §4
[25] = substrate: CC1(C)S[C@@H]2[C@H](NC(=O)Cc3ccccc3)C(=O)N2[C@H]1C(=O)O; test: as §3; summary of the method: as §4
[26] = substrate: CC(=O)OCC1=C(C(=O)O)N2C(=O)[C@@H](NC(=O)Cc3cccs3)[C@H]2SC1; test: as §3; summary of the method: as §4
[27] = substrate: CC1(C)S[C@@H]2[C@H](NC(=O)[C@H](N)c3ccccc3)C(=O)N2[C@H]1C(=O)O; test: as §3; summary of the method: as §4
[28] = substrate: CO[C@@]1(NC(=O)Cc2cccs2)C(=O)N2C(C(=O)O)=C(COC(N)=O)CS[C@@H]21; test: as §3; summary of the method: as §4
[29] = substrate: CCN1CCN(C(=O)N[C@@H](C(=O)N[C@@H]2C(=O)N3[C@@H]2SC(C)(C)[C@@H]3C(=O)O)c2ccccc2)C(=O)C1=O; test: (§5) Activity of Klebsiella pneumoniae 05-560 beta-lactamase NDM-1 by spectrophotometry; summary of the method: as §4
[30] = substrate: C[C@@H](O)[C@H]1C(=O)N2C(C(=O)O)=C(SCCNC=N)C[C@H]12; test: as §5; summary of the method: as §4
[31] = substrate: CO/N=C(\C(=O)N[C@@H]1C(=O)N2C(C(=O)[O-])=C(C[N+]3(C)CCCC3)CS[C@H]12)c1csc(N)n1; test: as §5; summary of the method: as §4
[32] = substrate: CC(C)(O/N=C(\C(=O)N[C@@H]1C(=O)N2C(C(=O)[O-])=C(C[n+]3ccccc3)CS[C@H]12)c1csc(N)n1)C(=O)O; test: as §5; summary of the method: as §4
[33] = substrate: CO/N=C(\C(=O)N[C@@H]1C(=O)N2C(C(=O)O)=C(COC(C)=O)CS[C@H]12)c1csc(N)n1; test: as §5; summary of the method: as §4
[34] = substrate: CC1(C)S[C@@H]2[C@H](NC(=O)Cc3ccccc3)C(=O)N2[C@H]1C(=O)O; test: as §5; summary of the method: as §4
[35] = substrate: CC(=O)OCC1=C(C(=O)O)N2C(=O)[C@@H](NC(=O)Cc3cccs3)[C@H]2SC1; test: as §5; summary of the method: as §4
[36] = substrate: CC1(C)S[C@@H]2[C@H](NC(=O)[C@H](N)c3ccccc3)C(=O)N2[C@H]1C(=O)O; test: as §5; summary of the method: as §4
[37] = substrate: CO[C@@]1(NC(=O)Cc2cccs2)C(=O)N2C(C(=O)O)=C(COC(N)=O)CS[C@@H]21; test: as §5; summary of the method: as §4

CO/N=C(\C(=O)N[C@@H]1C(=O)N2C(C(=O)O)=C(COC(N)=O)CS[C@H]12)c1ccco1 [CEFUROXIME]
MIC (Escherichia coli [1]): > 256 µg/mL | MIC (Escherichia coli [2]): 8 µg/mL (≈ 18.9 µM) | MIC (Escherichia coli [3]): > 256 µg/mL | MIC (Klebsiella pneumoniae [4]): > 256 µg/mL | MIC (Escherichia coli [5]): > 256 µg/mL | MIC (Escherichia coli [6]): 8 µg/mL (≈ 18.9 µM)

CC(=O)OCC1=C(C(=O)O)N2C(=O)[C@@H](NC(=O)Cc3cccs3)[C@H]2SC1 [CEPHALOTHIN]
MIC (Escherichia coli [1]): > 256 µg/mL | Km (Klebsiella pneumoniae [7]): 21 µM | kcat (Klebsiella pneumoniae [7]): 48 s⁻¹ | MIC (Escherichia coli [2]): 4 µg/mL (≈ 10.1 µM) | MIC (Escherichia coli [3]): > 256 µg/mL | kcat/Km (Klebsiella pneumoniae [8]): 2.4e+06 M⁻¹ s⁻¹ | MIC (Klebsiella pneumoniae [4]): > 256 µg/mL | MIC (Escherichia coli [5]): > 256 µg/mL | MIC (Escherichia coli [6]): 8 µg/mL (≈ 20.2 µM)

O=C(O)c1cn(C2CC2)c2cc(N3CCNCC3)c(F)cc2c1=O [CIPROFLOXACIN]
MIC (Escherichia coli [1]): 0.047 µg/mL (≈ 0.142 µM) | MIC (Escherichia coli [2]): 0.032 µg/mL (≈ 0.0966 µM) | MIC (Klebsiella pneumoniae [4]): > 256 µg/mL

C[C@@H](O)[C@H]1C(=O)N2C(C(=O)O)=C(SCCNC=N)C[C@H]12 [IMIPENEM ANHYDROUS]
MIC (Escherichia coli [1]): 16 µg/mL (≈ 53.4 µM) | Km (Klebsiella pneumoniae [7]): 39 µM | kcat (Klebsiella pneumoniae [7]): 46 s⁻¹ | MIC (Escherichia coli [3]): 12 µg/mL (≈ 40.1 µM) | kcat/Km (Klebsiella pneumoniae [8]): 1.2e+06 M⁻¹ s⁻¹ | MIC (Klebsiella pneumoniae [4]): > 256 µg/mL | MIC (Escherichia coli [5]): > 32 µg/mL | MIC (Escherichia coli [6]): 0.094 µg/mL (≈ 0.314 µM)

C[C@@H](O)[C@H]1C(=O)N2C(C(=O)O)=C(S[C@@H]3CN[C@H](C(=O)N(C)C)C3)[C@H](C)[C@H]12 [MEROPENEM]
MIC (Escherichia coli [1]): > 32 µg/mL | MIC (Escherichia coli [2]): 0.064 µg/mL (≈ 0.167 µM) | MIC (Escherichia coli [3]): 12 µg/mL (≈ 31.3 µM) | MIC (Klebsiella pneumoniae [4]): > 256 µg/mL | MIC (Escherichia coli [5]): > 32 µg/mL | MIC (Escherichia coli [6]): 0.064 µg/mL (≈ 0.167 µM)

CCN1CCN(C(=O)N[C@@H](C(=O)N[C@@H]2C(=O)N3[C@@H]2SC(C)(C)[C@@H]3C(=O)O)c2ccccc2)C(=O)C1=O [PIPERACILLIN]
MIC (Escherichia coli [1]): > 256 µg/mL | MIC (Escherichia coli [2]): 1 µg/mL (≈ 1.93 µM) | MIC (Klebsiella pneumoniae [4]): > 256 µg/mL | MIC (Escherichia coli [5]): > 256 µg/mL | MIC (Escherichia coli [6]): 0.5 µg/mL (≈ 0.966 µM)

COLISTIN
MIC (Escherichia coli [1]): 0.25 µg/mL | MIC (Escherichia coli [2]): 0.25 µg/mL | MIC (Escherichia coli [3]): 0.38 µg/mL | MIC (Klebsiella pneumoniae [4]): 0.75 µg/mL | MIC (Escherichia coli [5]): 0.25 µg/mL | MIC (Escherichia coli [6]): 0.38 µg/mL

Metallo-beta-lactamase VIM-2 (Klebsiella pneumoniae) (from UniProt Q3Y6Q3)
kcat/Km [9]: 1.14e+06 M⁻¹ s⁻¹ | kcat/Km [10]: 860000 M⁻¹ s⁻¹ | kcat/Km [11]: 450000 M⁻¹ s⁻¹ | kcat/Km [12]: 900000 M⁻¹ s⁻¹ | kcat/Km [13]: 1.28e+06 M⁻¹ s⁻¹ | Km [14]: 49 µM | kcat [14]: 56 s⁻¹ | Km [15]: 24 µM | kcat [15]: 3 s⁻¹ | Km [16]: 32 µM | Km [17]: 72 µM | kcat [17]: 33 s⁻¹ | Km [18]: 98 µM | kcat [18]: 89 s⁻¹ | Km [19]: 44 µM | kcat [19]: 57 s⁻¹

B1: Metallo-beta-lactamase type 2 (Klebsiella pneumoniae), C7C422 (protein)
chain: MELPNIMHPVAKLSTALAAALMLSGCMPGEIRPTIGQQMETGDQRFGDLVFRQLAPNVWQHTSYLDMPGFGAVASNGLIVRDGGRVLVVDTAWTDDQTAQILNWIKQEINLPVALAVVTHAHQDKMGGMDALHAAGIATYANALSNQLAPQEGMVAAQHSLTFAANGWVEPATAPNFGPLKVFYPGPGHTSDNITVGIDGTDIAFGGCLIKDSKAKSLGNLGDADTEHYAASARAFGAAFPKASMIVMSHSAPDSRAAITHTARMADKLR
kcat/Km [20]: 1.17e+06 M⁻¹ s⁻¹ | kcat/Km [21]: 210000 M⁻¹ s⁻¹ | kcat/Km [22]: 170000 M⁻¹ s⁻¹ | kcat/Km [23]: 30000 M⁻¹ s⁻¹ | kcat/Km [24]: 580000 M⁻¹ s⁻¹ | kcat/Km [25]: 680000 M⁻¹ s⁻¹ | kcat/Km [26]: 400000 M⁻¹ s⁻¹ | kcat/Km [27]: 660000 M⁻¹ s⁻¹ | kcat/Km [28]: 20000 M⁻¹ s⁻¹ | kcat [29]: 14 s⁻¹ | Km [30]: 94 µM | kcat [30]: 20 s⁻¹ | Km [31]: 77 µM | kcat [31]: 13 s⁻¹ | Km [32]: 181 µM | kcat [32]: 5 s⁻¹ | Km [33]: 10 µM | kcat [33]: 6 s⁻¹ | Km [34]: 16 µM | kcat [34]: 11 s⁻¹ | Km [35]: 10 µM | kcat [35]: 4 s⁻¹ | Km [36]: 22 µM | kcat [36]: 15 s⁻¹ | kcat [37]: 1 s⁻¹
